Compound activity as filed in PubChem.
ABCB6 inh MLPCN: human ABCB6 transporter inhibition; fluorescence ratio to DMSO, % at 10 µM; AID 602162; Q9NP58; 360,000 tested, 0.19% active; K562-ABCB6 porphyrin accumulation, flow cytometry, 1 h; stronger effect = lower value;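 active = fluorescence ratio to DMSO below 75%, the collection mean minus 3 SD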;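 note: signal is porphyrin accumulated inside mitochondria; 100% equals median channel fluorescence of DMSO control wells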
VLA-4 inh: inhibition in a human VLA-4 binding assay; AID 2557; P13612; VLA-4 expressing cells, ligand binding flow cytometry; 330,000 tested, 0.2% active; inhibition, % (about 7 µM as worked out from the volumes in the protocol); in the data active = inhibition above about 50%
FGF22 binding: FGF22 (human) thermal shift binding; recombinant FGF22 thermal shift, SYPRO orange fluorescence; percent of sucrose octasulfate shift, DMSO zero; activity (Tm shift, normalised), % at 9.99 µM; 340,000 tested, 1.5% active;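 active = mean Tm shift, scaled 0 neutral to 100 positive control, at about 1.3% or above, every replicate too, limit read from the data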
Target sequence (Q9HCT0 whole entry, looked up): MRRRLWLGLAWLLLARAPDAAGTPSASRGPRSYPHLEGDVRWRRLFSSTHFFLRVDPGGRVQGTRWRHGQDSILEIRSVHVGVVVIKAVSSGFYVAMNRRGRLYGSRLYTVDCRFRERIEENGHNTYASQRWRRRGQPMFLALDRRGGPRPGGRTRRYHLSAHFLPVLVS
MT1-MMP act inh: MT1-MMP (human) activation inhibition. HT1080 RFP-PRO-GFP cells, GFP/RFP ratio fluorescence, overnight; percent of plate control window, DMSO zero. GFP/RFP ratio change, % at 20 µM. 360,000 tested, 0.061% active;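 active = GFP/RFP ratio change of at least 30% with cell ATP level not reduced by more than half and red fluorescence within 50% of control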
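Compound: 20 µM single dose, 1% DMSO / System: HT1080 RFP-PRO-GFP cells / Controls: DMSO and RFP-L50D-GFP cell wells / Read-out basis: GFP/RFP fluorescence ratio / Schedule: overnight compound exposure at 37 °C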
DAGLB inhibitor: diacylglycerol lipase beta (human) inhibition; Q8NCG7; HEK293T DAGLB membrane lysate, EnzChek fluorogenic substrate; inhibition, % at 5.17 µM; 340,000 tested, 0.059% active; in the data active = inhibition above about 34%;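 note: 0% = enzyme with vehicle and 100% = wells lacking enzyme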
Exocytosis inh: lytic granule exocytosis inhibition; TALL-104 LAMP-1 surface exposure, flow cytometry; cells stimulated with thapsigargin and PMA; AID 651702; inhibition, % at 10 µM; 360,000 tested, 0.66% active;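 active = inhibition above about 55%, limit read from the data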
Active calls of the source: *; . = no result shown. Sampled rows, rich in hits. Any-hit rate of the full collection: about 2%.

SMILES	ABCB6 inh MLPCN	VLA-4 inh	FGF22 binding	MT1-MMP act inh	DAGLB inhibitor	Exocytosis inh
CNC(=O)/C=C/c1cccc(C(F)(F)F)c1	111	9	.	2	-1	-1
O=C(C[C@@H]1C=C[C@@H](NC(=O)C2CCOCC2)[C@H](CO)O1)NCC1CC1	.	.	0	.	.	.
CC(=O)NC(C)c1cc(Cl)c2cccnc2c1O (centres undefined)	102	-7	45*	0	2	-10
O=c1/c(=C/c2ccc(O)c([N+](=O)[O-])c2)sc2nc3ccccc3n12	98	.	0	2	.	70*
CCCC(=O)Nc1ccc2c(c1)C(=O)N(C)C[C@@H](OC)[C@@H](C)CN(Cc1ccccc1F)[C@H](C)CO2	.	.	0	.	.	.
O=C(CNCCO)N1N=C(c2cccs2)CC1c1cccs1 (centres undefined)	103	1	0	-2	1	7
Cc1noc(C)c1S(=O)(=O)Nc1ccc2c(c1)CC(=O)N([C@H](C)CO)C[C@@H](C)[C@H](CN(C)Cc1ccncc1)O2	.	.	0	.	.	.
C[C@@H]1CN([C@@H](C)CO)C(=O)c2cc(NC(=O)NC3CCCCC3)ccc2O[C@H]1CN(C)Cc1ccc(Cl)c(Cl)c1	.	.	0	.	.	.
CCOC(=O)c1c(-c2ccc(C)o2)csc1NC(=O)CSc1nnnn1-c1ccccc1	98	10	.	-7	-3	95*
O=C(N/N=C/c1cc([N+](=O)[O-])ccc1Cl)c1cc(-c2ccccc2)nc2ccccc12	95	-7	0	5	0	-1
O=C(COC(=O)CNC(=O)c1ccc(Cl)cc1Cl)NC1CC1	93	-7	43*	-7	1	-4
CC(/C=C1\SC(=S)N(CCCC(=O)Nc2ccc(C(=O)O)c(O)c2)C1=O)=C\c1ccccc1	.	-5	.	.	.	.
Cc1cc(N/N=C/c2c(O)ccc3ccccc23)nc(-c2ccccc2O)n1	91	20	1	9	1	96*
CN1CCN(C(=O)CCCN2C(=O)/C(=C/c3ccccc3)SC2=S)CC1	94	5	0	-4	0	61*
CO[C@H]1CN(C)C(=O)c2ccc(NC(=O)C3CC3)cc2OC[C@H](C)N(Cc2ccccc2)C[C@H]1C	.	.	-1	.	.	.
O=C1C2C3CC(C(Br)C3Br)C2C(=O)N1c1nccs1 (centres undefined)	99	1	0	0	.	2
CC(C)NC(=O)Nc1ccc2c(c1)C(=O)N([C@H](C)CO)C[C@H](C)[C@H](CN(C)Cc1ccc(C(=O)O)cc1)OCCCC[C@H](C)O2	.	.	-1	.	.	.
CN(C)S(=O)(=O)c1ccc(-c2csc(N/N=C/c3ccc(O)cc3)n2)cc1	88	-6	0	6	5	101*
CCC1Nc2ccccc2-c2nnc(SC)nc2O1 (centres undefined)	95	-2	.	7	0	-7
C[C@H]1CN([C@@H](C)CO)C(=O)c2cc(N(C)C)ccc2O[C@H]1CN(C)C(=O)NC1CCCCC1	.	.	0	.	.	.
CC1=NN(c2ccc(C(=O)O)cc2)C(=O)/C1=C\c1ccc(OC(=O)c2cccs2)cc1	85	6	43*	5	-3	5
N#C/C(=C\c1cccnc1)C(=O)Nc1ccc(C(=O)O)cc1	94	35	43*	-4	0	-3
COc1cc(CN(CC(C)C)S(=O)(=O)c2ccccc2Br)cc(OC)c1	93	.	43*	-7	-18	-3
CCOC(=O)c1cc(C#N)c(SCC(=O)c2cc(C#N)c(SC)nc2C)[nH]c1=O	102	-6	0	-15	-5	0
CCOC(=O)CSc1nnc(CNC(=O)c2ccc(S(=O)(=O)N3CCCC3)cc2)n1C	100	13	.	-4	0	-3
SMILES	ABCB6 inh MLPCN	VLA-4 inh	FGF22 binding	MT1-MMP act inh	DAGLB inhibitor	Exocytosis inh
CC(C)(C)c1nnc2sc(SCC(=O)N3CCc4ccccc43)nn2c1=O	102	14	43*	-1	0	-2
CO[C@@H]1CN(C)C(=O)c2ccc(NC(C)=O)cc2OC[C@H](C)N(CCc2ccccc2)C[C@H]1C	.	.	0	.	.	.
O=C(Nc1cccc(NC(=O)c2ccco2)c1)c1cccc(Br)c1	95	-9	43*	-2	-2	10
Cn1c(N)c(C(=O)COC(=O)/C=C/c2ccc(Cl)cc2Cl)c(=O)n(C)c1=O	94	-7	44*	3	.	13
COc1ccc(C(CNC(=O)c2cccc(S(=O)(=O)N3CCc4ccccc43)c2)N(C)C)cc1 (centres undefined)	93	7	43*	2	2	-17
CSc1nc(SCC(=O)NCc2ccco2)c2c3c(sc2n1)CN(C)CC3	72*	-3	0	-3	0	1
CCOC=C1C(=O)N(C(C)=O)c2cc(OC)c(OC)cc21	102	.	43*	2	1	-22
N#CNC(=Nc1cccc(F)c1)SCc1ccccc1	97	2	44*	-2	1	-6
C[C@H]1CN([C@@H](C)CO)C(=O)Cc2cc(NC(=O)Cn3cnnn3)ccc2O[C@@H]1CN(C)C(=O)Nc1ccc2c(c1)OCO2	.	.	0	.	.	.
CCN1CCN(C(=S)c2ccc(OC)cc2)CC1	96	-1	43*	2	2	1
CCOC(=O)c1sc(NC(=O)CSc2nnnn2-c2ccccc2)nc1C	99	3	0	-5	-6	2
O=C(C[C@H]1CC[C@@H]2[C@H](COC[C@@H](O)CN2S(=O)(=O)c2cccc(F)c2)O1)Nc1ccccc1	.	.	1	.	.	.
O=C(CCNS(=O)(=O)c1ccc(Cl)cc1)OCC(=O)N1CCN(C(=O)c2ccco2)CC1	98	11	13*	4	0	6
CC(=O)Nc1c(O)nc(SCc2ccccc2C#N)[nH]c1=O	105	7	0	4	1	-4
Cc1cc(C)nc(S/C=C/C(=O)c2ccccc2F)n1	100	25	0	9	-13	62*
C[C@H](CO)N1C[C@H](C)[C@@H](CN(C)Cc2ccncc2)OCCCC[C@H](C)Oc2ccc(NS(=O)(=O)c3cn(C)cn3)cc2C1=O	.	.	-1	.	.	.
Cc1cc(C)nc(NC(=NCCc2c[nH]c3ccccc23)NC(=O)Nc2ccccc2)n1	98	-4	.	0	-4	6
c1cc2c3c(cccc3c1)NC1(CCC3(CC1)Nc1cccc4cccc(c14)N3)N2	98	10	0	4	7	60*
CCc1cc(=O)oc2cc(OS(C)(=O)=O)ccc12	92	5	.	-5	-1	-2
COc1ccc2[nH]c3c(=O)n(Cc4ccc(C(=O)N5CCC(C(N)=O)CC5)cc4)c(=S)[nH]c3c2c1	96	15	43*	4	1	-1
CN1C[C@@H](O)COC[C@@H]2O[C@H](CC(=O)NC3CCC3)CC[C@H]21	.	.	0	.	.	.
CCOc1cccc(C(=O)Nc2cccc(NC(=O)c3ccco3)c2)c1	95	12	1.5*	-1	-3	1
O=C(COC(=O)c1cc2ccccc2cc1O)Nc1ccccc1F	90	-2	0	2	-5	0
